# Screens (PubChem)
# A selection: hits, their analogues and other compounds. The true share with any hit is near 1.8%.
# Thrombin inh – thrombin (human) inhibition; P00734; alpha-thrombin, Boc-VPR-AMC fluorogenic substrate cleavage; inhibition, % at 5 µM; 0.26% of 220,000 active;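 active = inhibition at or above 40%; inactive = inhibition below 40%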;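 note: 0% = enzyme with no compound and 100% = wells without enzyme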
#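 Material: human alpha-thrombin protein; Also added: Boc-VPR-AMC substrate, 15 µM final; Timing: enzyme reaction carried out at room temperature; Signal: fluorescence, ex 355 nm, em 460 nm; Measure: % inhibition of thrombin; Controls: enzyme without compound as high, wells lacking enzyme as low.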
# Wee1 degr inh – human Wee1 degradation inhibition, primary screen. HeLa Luc-Wee1K328M stability, luciferase luminescence; 100% = proteasome inhibitor MG132 effect. P30291. reporter increase, % at 5 µM. AID 1321. 1.2% of 220,000 active;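 active = activation above the mean of all tested compounds plus 3 SD, set per screening run, cut at about 8.8% in these data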;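 note: cells exposed to compound for 20 h before luminescence read; 0% = DMSO alone and 100% = MG132 at 30 µM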
# Target sequence (P30291 whole entry K328M): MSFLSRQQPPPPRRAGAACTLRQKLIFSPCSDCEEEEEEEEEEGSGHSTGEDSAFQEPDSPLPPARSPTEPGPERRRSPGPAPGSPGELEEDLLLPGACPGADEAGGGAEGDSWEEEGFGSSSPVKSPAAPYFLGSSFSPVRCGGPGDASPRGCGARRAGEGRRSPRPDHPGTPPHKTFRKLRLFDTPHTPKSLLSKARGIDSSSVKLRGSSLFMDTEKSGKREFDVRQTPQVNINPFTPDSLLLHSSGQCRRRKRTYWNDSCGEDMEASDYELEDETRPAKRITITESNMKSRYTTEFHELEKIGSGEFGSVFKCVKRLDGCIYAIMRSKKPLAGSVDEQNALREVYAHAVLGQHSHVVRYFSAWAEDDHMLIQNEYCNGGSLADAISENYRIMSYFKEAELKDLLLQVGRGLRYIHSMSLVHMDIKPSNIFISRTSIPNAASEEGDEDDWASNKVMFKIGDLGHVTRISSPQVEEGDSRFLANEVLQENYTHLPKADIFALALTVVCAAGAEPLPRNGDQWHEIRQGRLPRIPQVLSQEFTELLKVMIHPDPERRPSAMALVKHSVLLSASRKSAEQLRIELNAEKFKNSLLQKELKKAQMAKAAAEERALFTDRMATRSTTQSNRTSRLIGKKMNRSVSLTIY
# Platelet DG rel – platelet dense granule release activity; inhibition, %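 (compounds screened at 7.5 µM in platelet-rich plasma)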; human platelet-rich plasma, SFLLRN dense granule ATP release, luminescence; 0.22% of 300,000 active; AID 1663;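 active = mean replicate score, as percent of positive control, at or above 50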
# FXIa inh 1536 – factor XIa (human) inhibition. purified FXIa, Boc-Glu-Ala-Arg-AMC fluorogenic substrate. inhibition, % at 5 µM. 0.14% of 220,000 active. AID 798;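 active = inhibition of at least 40%; inactive = inhibition below 40%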;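 note: fluorescence of freed AMC excited at 355 nm; 0% = enzyme without compound and 100% = no enzyme blank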
# hK5 inh – inhibitors of human kallikrein 5 | inhibition, % at 5 µM | recombinant hK5, fluorogenic AMC substrate cleavage | 0.59% of 210,000 active | Q9Y337;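 active = inhibition of 40% or more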;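 note: 0% = enzyme controls without compound and 100% = no-enzyme blanks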
# FXIIa inh 1536 – factor XIIa (human) inhibition. P00748. purified FXIIa, Boc-QGR-AMC fluorogenic substrate, 2 h. inhibition, % at 5 µM. 0.3% of 220,000 active. AID 800; in the data active = inhibition above about 40%;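 note: 0% = enzyme with no compound and 100% = blank without enzyme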
# Wee1 stab conf – confirmation of human Wee1 degradation inhibitors; shares compounds with Wee1 degr inh; HeLa Luc-Wee1K328M degradation, luminescence; vehicle 0%, proteasome-blocked wells 100%; activation, % at 5 µM; 4% of 1,100 active; AID 1410; in the data active = activation above about 8.9%
# Active calls of the source: *; nt = no result given.
SMILES,Thrombin inh,Wee1 degr inh,Platelet DG rel,FXIa inh 1536,hK5 inh,FXIIa inh 1536,Wee1 stab conf
Cc1ccc2c3c(c(SCC(=O)Nc4nonc4C)nc2c1)CCCC3,0,13*,-3,9,-17,10,2
O=C(CSc1nnc(Cc2ccccc2)n1-c1ccccc1)NNC(=O)Cc1ccccc1,0,17*,-2,-5,2,-4,-4
COc1cccc(C(=O)NC(=S)NCc2ccco2)c1,-3,14*,-5,3,-14,11,0
COc1ccc(C(C)C)cc1S(=O)(=O)n1ccnc1C,-5,13*,-4,7,-10,17,1
O=C(CCc1nnc2ccc(NCc3ccco3)nn12)N1CCN(c2ccccc2)CC1,nt,nt,6,nt,nt,nt,nt
CC(=O)C(Cc1ccccc1)NC(=O)CN1CCN(Cc2ccccc2)CC1 (stereo not drawn),0,0,-1,-2,-1,16,nt
CCOC(=O)C(C)Sc1nc2c(c(=O)[nH]c(=O)n2C)n1C/C=C(/C)Cl (stereo not drawn),2,12*,13,-1,3,14,-3
CCN(CC)S(=O)(=O)c1ccc(OC)c(NC(=O)C2CC(=O)N(c3ccc(C)cc3)C2)c1 (stereo not drawn),1,-3,1,-6,-2,5,nt
CC(=O)Nc1cccc(-c2cn3ccccc3n2)c1,-1,11*,7,1,-2,12,-2
O=C1CCCN1CCC12CC3CC(CC(C3)C1)C2,1,12*,3,4,1,7,2
O=C(COC(=O)c1cc(=O)[nH]c(=O)[nH]1)Nc1cccc(S(=O)(=O)N2CCCCC2)c1,nt,-3,-25,6,0,10,nt
CCCCn1c(N2CCC(Cc3ccccc3)CC2)nc2c1c(=O)[nH]c(=O)n2C,2,13*,0,6,-1,21,2
CC1=CC(c2ccc(Cl)cc2)n2nc(NC(=O)CCC(=O)O)nc2N1 (stereo not drawn),1,-1,8,-1,-4,3,nt
O=C(COC(=O)/C=C/c1ccccc1Cl)NCc1ccco1,-1,-1,-2,2,1,6,nt
CC(=O)Nc1cccc(/C(C)=N/NC(=O)c2cccc(S(=O)(=O)N3CCOCC3)c2)c1,30,14*,-3,39,21,25,-1
CN(C(=O)c1ccccc1)c1nc2ccccc2s1,0,13*,2,-3,1,-7,-2
Oc1cccc2ccc[n+](CC(O)Cn3c4ccccc4c4ccccc43)c12 (stereo not drawn),-5,18*,-3,19,-25,21,-1
CC(C)(C)NS(=O)(=O)c1ccc(CCC(=O)N2CCCC2)cc1,nt,-3,1,4,-8,2,nt
CSc1ccc(S(=O)(=O)Nc2ccc(OCC(=O)N3CCOCC3)cc2)cc1,2,3,2,-1,-4,3,nt
CC(C)CC1c2[nH]c3ccccc3c2CCN1C(=O)c1cnccn1 (stereo not drawn),-10,19*,-3,-4,nt,1,1
Cc1ccc(N=Cc2c(O)n(-c3nccs3)c(=O)c3ccccc23)cc1,-6,-4,-2,5,1,4,nt
O=C(Nc1ccn(-c2ccccc2)n1)c1ccc(S(=O)(=O)N2CCCCCC2)cc1,-9,-1,5,-6,9,-1,nt
c1ccc(CSCc2cn3ccccc3n2)cc1,nt,1,-3,1,-2,6,nt
O=C(c1cccc(C(F)(F)F)c1)C1CCCN(Cc2ccc(OCCO)cc2)C1 (stereo not drawn),-2,13*,-5,0,0,4,-2
COC(=O)c1c(C)nn(-c2ccccc2)c1N,-4,-1,15,5,-5,5,nt
SMILES,Thrombin inh,Wee1 degr inh,Platelet DG rel,FXIa inh 1536,hK5 inh,FXIIa inh 1536,Wee1 stab conf
Cn1c(=NC(=O)c2ccccc2[N+](=O)[O-])sc2cccc(F)c21,0,17*,1,5,1,9,0
O=[N+]([O-])c1ccc(S(=O)(=O)N2CCN=C2SCc2cccnc2)cc1,-2,12*,5,-2,2,6,-1
O=C(N/N=C/c1ccccc1C(=O)O)c1ccncc1,nt,nt,-6,nt,nt,nt,nt
CCOc1ccc(S(=O)(=O)N(CC)CC(=O)NCc2cccnc2)cc1C,nt,nt,14,nt,nt,nt,nt
OC[C@@H]1CCCN1Cc1nc(-c2cccs2)no1,-2,11*,3,-2,nt,7,2
Cc1sc2ncn(CC(=O)N3CCN(c4ccc(F)cc4)CC3)c(=O)c2c1S(=O)(=O)N1CCOCC1,nt,nt,-6,nt,nt,nt,nt
